Results published in ChEMBL document CHEMBL2151006 (Eur J Med Chem, 2012).

Tests used:
Cannabinoid receptor 2 [1] = target: T1, Cannabinoid receptor 2 (Homo sapiens, UniProt P34972); experiment: Displacement of [3H]CP55940 from human recombinant CB2 receptor transfected in HEK cell membranes; set-up: species or system HEK293
Cannabinoid receptor 1 [2] = target: T2, Cannabinoid receptor 1 (Homo sapiens, UniProt P21554); experiment: biochemical; assay type: cell-based, HEK293
Homo sapiens = organism: Homo sapiens; experiment: Selectivity index, ratio of Ki for human recombinant CB1 receptor to Ki for human recombinant CB2 receptor
[3] = Metabolic stability in rat plasma assessed as compound remaining measured at 3 hrs; assay type: ADME, cell-free; details: read-out: Stability
Outline: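 Fresh rat plasma was spiked with compound and incubated at 37 °C with gentle agitation, in duplicate. Samples were taken at 0, 30 min and 3 h and proteins precipitated with acetonitrile. LC-ESI+-MS/MS in MRM mode; percent remaining is peak area relative to time 0.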

Cannabinoid receptor 1 [4] = target: T2, Cannabinoid receptor 1; experiment: Agonist activity at human CB1 receptor transfected in CHO cell membranes at 0.001 to 30 uM by [35S]GTPgammaS binding assay relative to CP55940; assay type: functional
MDR1 [5] = experiment: Efflux ratio of permeability from basolateral to apical side over apical to basolateral side in human MDR1 transfected MDCK2 cells at 10 uM after 2 hrs; assay type: ADME, cell-based, Canis lupus familiaris, MDCK-II; details: dog, MDCK-MDR1
Cannabinoid receptor 1 [6] = target: T2, Cannabinoid receptor 1; experiment: Agonist activity at human CB1 receptor transfected in CHO cell membranes by [35S]GTPgammaS binding assay; assay type: functional
[7] = Intrinsic clearance in human liver microsomes; assay type: ADME, Microsome; details: read-out: CLH
CYP3A4 = CYP3A4 (Homo sapiens, UniProt P08684); experiment: Metabolic stability assessed as human recombinant CYP3A4-mediated drug metabolism by measuring compound remaining after 1 hr; assay type: ADME; details: read-out: Drug metabolism
Outline: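 Recombinant hCYP3A4 at 20 pmol/mL in 100 mM phosphate pH 7.4 with 1 mM EDTA, […]. Incubation was 1 h at 37 °C with or without NADPH regenerating system, then stopped with cold acetonitrile. Percent remaining is the MS peak area with NADPH over that without, ×100.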

MDR1 [8] = experiment: Apparent permeability across apical to basolateral side in human MDR1 transfected MDCK2 cells at 10 uM after 2 hrs; assay type: ADME, cell-based, Canis lupus familiaris, MDCK-II; details: dog, MDCK-MDR1
[9] = Intrinsic clearance in rat liver microsomes; assay type: ADME, Microsome; details: read-out: CLH
Cannabinoid receptor 2 [10] = target: T1, Cannabinoid receptor 2; experiment: Agonist activity at human CB2 receptor transfected in CHO cell membranes by [35S]GTPgammaS binding assay; assay type: functional
Cannabinoid receptor 2 [11] = target: T1, Cannabinoid receptor 2; details: CHO, 0.001 to 10 uM

T2 sequence (P21554 whole entry): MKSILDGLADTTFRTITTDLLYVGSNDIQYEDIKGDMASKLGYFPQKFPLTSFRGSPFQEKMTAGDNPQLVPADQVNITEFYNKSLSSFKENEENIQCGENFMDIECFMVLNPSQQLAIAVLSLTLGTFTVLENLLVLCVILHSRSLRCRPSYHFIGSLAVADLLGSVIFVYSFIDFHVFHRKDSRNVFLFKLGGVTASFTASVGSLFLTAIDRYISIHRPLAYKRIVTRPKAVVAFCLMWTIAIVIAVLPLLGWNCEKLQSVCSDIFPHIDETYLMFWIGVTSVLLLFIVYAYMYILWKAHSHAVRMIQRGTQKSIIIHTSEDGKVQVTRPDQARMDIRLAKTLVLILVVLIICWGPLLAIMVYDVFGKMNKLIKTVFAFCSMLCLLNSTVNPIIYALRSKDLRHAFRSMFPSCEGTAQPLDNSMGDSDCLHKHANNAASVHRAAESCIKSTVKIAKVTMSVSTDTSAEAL
T1 sequence (P34972 whole entry): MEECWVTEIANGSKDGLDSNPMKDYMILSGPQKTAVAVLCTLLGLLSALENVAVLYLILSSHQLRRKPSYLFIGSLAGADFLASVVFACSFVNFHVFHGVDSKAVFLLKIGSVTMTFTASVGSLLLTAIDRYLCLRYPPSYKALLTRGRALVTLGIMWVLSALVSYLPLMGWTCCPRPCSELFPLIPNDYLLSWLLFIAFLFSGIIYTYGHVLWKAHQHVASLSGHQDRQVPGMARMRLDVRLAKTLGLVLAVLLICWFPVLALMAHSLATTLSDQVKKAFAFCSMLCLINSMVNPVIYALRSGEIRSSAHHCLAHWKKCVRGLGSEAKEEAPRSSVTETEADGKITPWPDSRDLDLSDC
CYP3A4, sequence (P08684 whole entry): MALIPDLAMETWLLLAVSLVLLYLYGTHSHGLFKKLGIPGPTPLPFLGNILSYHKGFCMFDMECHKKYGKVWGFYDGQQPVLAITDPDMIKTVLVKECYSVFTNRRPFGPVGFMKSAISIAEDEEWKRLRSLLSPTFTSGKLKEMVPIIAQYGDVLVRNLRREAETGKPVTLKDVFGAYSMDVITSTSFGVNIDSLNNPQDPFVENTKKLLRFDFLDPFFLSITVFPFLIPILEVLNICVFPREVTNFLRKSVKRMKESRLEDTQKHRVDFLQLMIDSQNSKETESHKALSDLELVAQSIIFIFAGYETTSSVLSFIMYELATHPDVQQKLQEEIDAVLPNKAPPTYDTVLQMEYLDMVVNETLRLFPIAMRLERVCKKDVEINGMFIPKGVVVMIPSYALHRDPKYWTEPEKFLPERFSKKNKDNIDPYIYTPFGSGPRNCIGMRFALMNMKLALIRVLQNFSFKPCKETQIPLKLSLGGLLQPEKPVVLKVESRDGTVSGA

Compound | Ki (Cannabinoid receptor 2 [1]) [nM] | Ki (Cannabinoid receptor 1 [2]) [nM] | Ratio Ki (Homo sapiens) | also measured
CCCCCn1cc(C(=O)NCc2ccc(Cl)c(Cl)c2)c(=O)c2ccc(Br)cc21 | 130 | 660 | 5 | 
CCCCCn1cc(C(=O)NN(C)C)c(=O)c2ccc(Sc3ccccc3)cc21 | 77.5 | 86.6 | 1.1 | 
CCCn1cc(C(=O)N[C@@H]2C(C)(C)C3CC[C@]2(C)C3)c(=O)c2ccc(Sc3ccccc3)cc21 | 0.4 | 11 | 31 | 
CCCCCn1cc(C(=O)NCCN2CCOCC2)c(=O)c2ccc(Sc3ccccc3)cc21 | 119 | 63.2 | 0.5 | 
COCCn1cc(C(=O)N[C@@H]2C(C)(C)C3CC[C@]2(C)C3)c(=O)c2ccc(F)cc21 | 5.5 | 297 | 54 | 
CCCCn1cc(C(=O)N[C@@H]2C(C)(C)C3CC[C@]2(C)C3)c(=O)c2ccc(F)cc21 | 0.8 | 14.4 | 17 | 
O=C(NN1CCCCC1)c1cn(-c2ccc(Cl)cc2)c2cc(F)ccc2c1=O | > 10000 | > 10000 |  | 
CN(C)CCn1cc(C(=O)N[C@@H]2C(C)(C)C3CC[C@]2(C)C3)c(=O)c2ccc(Sc3ccccc3)cc21 | 1.3 | 28.8 | 23 | 
Cn1cc(C(=O)N[C@@H]2C(C)(C)C3CC[C@]2(C)C3)c(=O)c2ccc(Sc3ccccc3)cc21 | 16 | 1870 | 117 | 
CCCCCn1cc(C(=O)NC(CC)CO)c(=O)c2ccc(Sc3ccccc3)cc21 (centres undefined) | 19.9 | 58.2 | 2.9 | 
CCCCCn1cc(C(=O)NOC)c(=O)c2ccc(Sc3ccccc3)cc21 | 340 | 490 | 1.4 | 
Cc1cccc(Cn2cc(C(=O)N[C@@H]3C(C)(C)C4CC[C@]3(C)C4)c(=O)c3ccc(F)cc32)c1 | 31.5 | > 10000 | > 317 | 
CCCCCn1cc(C(=O)N2CCC[C@H]2C(N)=O)c(=O)c2ccc(Sc3ccccc3)cc21 | 230 | 1490 | 6.5 | 
CC1(C)C2CC[C@](C)(C2)[C@@H]1NC(=O)c1cn(CCCCSc2ccccc2)c2cc(Sc3ccccc3)ccc2c1=O | 6.5 | > 10000 | > 1540 | 
CCCCCn1cc(C(=O)NC(C)C)c(=O)c2ccc(Sc3ccccc3)cc21 | 14.8 | 20.9 | 1.4 | 
CCCCn1cc(C(=O)N[C@@H]2C(C)(C)C3CC[C@]2(C)C3)c(=O)c2ccc(Sc3ccccc3)cc21 | 0.1 | 4.7 | 31 | 
CCn1cc(C(=O)N[C@@H]2C(C)(C)C3CC[C@]2(C)C3)c(=O)c2ccc(Sc3ccccc3)cc21 | 4.4 | 181 | 42 | 
CCCCCn1cc(C(=O)NCc2ccc(Cl)c(Cl)c2)c(=O)c2ccc(Sc3ccccc3)cc21 | > 10000 | 420 | < 0.04 | remaining at 3 h [3]: 100%; Emax (Cannabinoid receptor 1 [4]): 55.8%; efflux ratio at 2 h, 10 µM (MDR1 [5]): 0.4; EC50 (Cannabinoid receptor 1 [6]): 791 nM; microsomal CLint [7]: > 700 µL/min/mg; remaining at 1 h (CYP3A4): 25%; Papp A→B at 2 h, 10 µM (MDR1 [8]): 0.14 ×10⁻⁶ cm/s; microsomal CLint [9]: > 700 µL/min/mg
CCCCCn1cc(C(=O)NC23CC4CC(CC(C4)C2)C3)c(=O)c2ccc(Sc3ccccc3)cc21 |  |  | 3.3 | 

Compound | Ki (Cannabinoid receptor 2 [1]) [nM] | Ki (Cannabinoid receptor 1 [2]) [nM] | Ratio Ki (Homo sapiens) | also measured
CC1(C)C2CC[C@](C)(C2)[C@@H]1NC(=O)c1cn(CCCCO)c2cc(Sc3ccccc3)ccc2c1=O | 2.5 | 38.6 | 15 | 
Cc1cccc(Cn2cc(C(=O)N[C@@H]3C(C)(C)C4CC[C@]3(C)C4)c(=O)c3ccc(Sc4ccccc4)cc32)c1 | 139 | 669 | 5 | 
COCCn1cc(C(=O)N[C@@H]2C(C)(C)C3CC[C@]2(C)C3)c(=O)c2ccc(Sc3ccccc3)cc21 | 1.1 | 23.8 | 22 | 
O=C(NN1CCCCC1)c1cn(-c2ccc(F)cc2)c2cc(Sc3ccccc3)ccc2c1=O | > 10000 | > 10000 |  | 
CC1(C)C2CC[C@](C)(C2)[C@@H]1NC(=O)c1cnc2cc(F)ccc2c1O | 957 | > 10000 |  | 
CCCCCn1cc(C(=O)N[C@@H]2C(C)(C)C3CC[C@]2(C)C3)c(=O)c2ccc(F)cc21 | 0.3 | 4 | 17 | 
CCCCCn1cc(C(=O)N[C@@H]2C(C)(C)C3CC[C@]2(C)C3)c(=O)c2ccc(Sc3ccccc3)cc21 | 0.09 | 2.45 | 27.2 | 
C=Cn1cc(C(=O)N[C@@H]2C(C)(C)C3CC[C@]2(C)C3)c(=O)c2ccc(F)cc21 | 15.2 | 3570 | 235 | 
CN(C)CCn1cc(C(=O)N[C@@H]2C(C)(C)C3CC[C@]2(C)C3)c(=O)c2ccc(F)cc21 | 7.9 |  |  | 
CCCCCn1cc(C(=O)NN2CCCCC2)c(=O)c2ccc(Sc3ccccc3)cc21 | 13.3 | 28.9 | 2.2 | 
CC1(C)C2CC[C@](C)(C2)[C@@H]1NC(=O)c1c[nH]c2cc(F)ccc2c1=O |  |  | > 10 | 
CCCCCn1cc(C(=O)NC2CN3CCC2CC3)c(=O)c2ccc(Sc3ccccc3)cc21 (centres undefined) | 89.1 | 151 | 1.7 | 
CCn1cc(C(=O)N[C@@H]2C(C)(C)C3CC[C@]2(C)C3)c(=O)c2ccc(F)cc21 | 7.3 | 960 | 131 | remaining at 3 h [3]: 92%; efflux ratio at 2 h, 10 µM (MDR1 [5]): 1; EC50 (Cannabinoid receptor 2 [10]): 17.2 nM; microsomal CLint [7]: > 700 µL/min/mg; remaining at 1 h (CYP3A4): 1%; Emax (Cannabinoid receptor 2 [11]): 45%; Papp A→B at 2 h, 10 µM (MDR1 [8]): 0.17 ×10⁻⁶ cm/s; microsomal CLint [9]: > 700 µL/min/mg
CCCCCn1cc(C(=O)NOCc2ccccc2)c(=O)c2ccc(Sc3ccccc3)cc21 | 19.3 | 12.9 | 0.7 | 
CCCn1cc(C(=O)N[C@@H]2C(C)(C)C3CC[C@]2(C)C3)c(=O)c2ccc(F)cc21 | 2.9 | 193 | 57 | 
CCCCCn1cc(C(=O)NCc2ccc(Cl)c(Cl)c2)c(=O)c2ccc(-c3ccccc3)cc21 | > 10000 | 390 | < 0.04 | 
CCCCCn1cc(C(=O)NC23CC4CC(CC(C4)C2)C3)c(=O)c2ccc(F)cc21 |  |  | 38 | 
CC1(C)C2CC[C@](C)(C2)[C@@H]1NC(=O)c1cn(CCCCO)c2cc(F)ccc2c1=O | 15.2 | 398 | 26 | 
Cn1cc(C(=O)N[C@@H]2C(C)(C)C3CC[C@]2(C)C3)c(=O)c2ccc(F)cc21 | 93.9 | > 10000 | > 106 | 
